Compound activity: PubChem BioAssay, several laboratories
HUVEC inhibit – inhibitors of HUVEC proliferation, primary screen, cell-based, 384-well. CellTiter-Glo luminescence, 72 h; hits give low values. viability, % at 10 µM (by protocol). 86,000 compounds, 1.1% hits. AID 648, 2007;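 active = viability at or below 30%; inactive = viability above 30%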;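 also: 100% = median luminescence of DMSO-only cell control wells on each plate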
Lung fibro prol – antiproliferative effect on LL 47 fibroblasts – human, LL 47 cells, CellTiter-Glo luminescence, primary screen | LL 47 human lung fibroblast viability, ATP luminescence; hits give low values | viability, % at 10 µM | 85,000 compounds, 1.1% hits | AID 719, 2007;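 active = viability at or below 50% in the single dose screen; inactive = viability above 50%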;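 also: compound exposure lasted 72 h before the ATP readout; 100% = median luminescence of untreated cell-only wells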
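Signal: luminescent ATP detection, CellTiter-Glo; assay system: LL 47 human lung fibroblasts; input: 1,150 cells/well; incubation: overnight cell rest, 72 h compound treatment at 37 °C; measure: % viability versus median cells-only luminescence; medium: IMEM growth medium with 15% fetal bovine serum; dosing: compound addition at 0.1% DMSO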
E coli WT exp – growth inhibitors of wild-type E. coli, primary screen, strain BW25113, expanded library, OD600; 98,000 compounds, 0.15% hits; growth inhibition, % at 100 µM; OD600 absorbance;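 active = growth inhibition above about 50% at one test dose, limit read from the data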;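 also: growth measured after 20 h incubation at 37 °C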
H69AR growth 86K – proliferation blockers of H69AR lung cancer cells, primary screen, cell-based, human, 86K library. 85,000 compounds, 6% hits. viability, % at 10 µM. H69AR lung tumor viability, ATP luminescence, 72 h; hits give low values. AID 598, 2007;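 active = viability at or below 40%; inactive = viability above 40%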;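 also: multidrug resistant small cell line overexpressing MRP-1 efflux transporter; 100% = mean luminescence of untreated control wells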
Jurkat viability – cytotoxicity toward Jurkat T cells, primary screen, cytotoxicity control, cell-based, Jurkat E6.1, 60K MLSMR library; inhibition, % at 4 µM; 56,000 compounds, 1.2% hits; AID 463, 2006; Jurkat E6.1 viability, ATP luminescence, 48 h;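 active = inhibition above the mean inhibition of all tested compounds plus 3 SD, cut at about 28% in these data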
Ecoli tolC – growth inhibitors of E. coli tolC mutant, primary screen, strain BW25113 ΔtolC::kan, 384-well. OD615. growth inhibition, % at 10 µM (by protocol). 65,000 compounds, 2.2% hits. AID 573, 2007;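 active = growth inhibition at or above a cutoff equal to the mean over every tested compound plus 3 SD, cut at about 60% in these data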;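 also: growth measured after 20 h incubation at 37 °C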
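Material: E. coli BW25113 ΔtolC::kan, tolC deletion mutant strain. Measure: percent growth inhibition. Schedule: 37 °C, 20 h exposure. Doses: single-point testing at 10 µM. Signal: A615 absorbance measurement. Buffer or medium: kanamycin-containing LB broth (50 µg/mL).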
* hit, by the source's call; . = no result shown. Compounds with a hit are over-represented: about 6.4% of the library has one in this group of screens.

SMILES | HUVEC inhibit | Lung fibro prol | E coli WT exp | H69AR growth 86K | Jurkat viability | Ecoli tolC
COC(=O)c1sc2nc(N3CCCCC3)c3c(c2c1N)CC(C)(C)N(C)C3 | 105.5 | 100.3 | . | 85.1 | . | -9.4
O=c1c2ccccc2sn1-c1ccc(S(=O)(=O)N2CCCCC2)cc1 | 62.1 | 37.3* | . | 43.5 | 1.2 | -2.4
Clc1cccc(Cl)c1COn1nnc2ccccc21 | 41.5 | 62.7 | 0.0 | 35.1* | . | .
Cc1nn(-c2ccccc2)c2sc(C(=O)OCC(=O)N3CCCCC3)cc12 | 85.0 | 103.2 | . | 87.3 | 2.3 | -1.7
Cc1ccc(SCC(=O)N(Cc2nc(-c3ccccc3)no2)C(C)C)cc1 | 104.6 | 91.9 | -4.0 | 94.2 | 0.6 | 73.5*
CC(C)(C)c1cc(Cc2ccccc2)[nH]n1 | 95.0 | 91.6 | 20.0 | 88.9 | 2.2 | 28.5
Cc1oc(-c2cccc(Cl)c2)nc1CN1CCC(C(=O)N2CCN(c3ccccn3)CC2)CC1 | 35.0 | 74.4 | . | 33.3* | -3.8 | -5.3
Cc1cc(=O)oc(C)c1C(=O)OCC(=O)c1ccc(Cl)cc1 | 101.3 | 106.8 | 3.0 | 97.0 | . | .
CCC(CC)NC(=O)Cc1ccccc1[N+](=O)[O-] | . | . | 1.0 | . | . | .
COc1ccc(CC(=O)Nc2ccc(-c3nnc(-c4ccccc4)o3)cc2)cc1OC | 92.5 | 97.5 | 0.0 | 78.2 | -5.4 | -9.6
Cc1nc(OCC(=O)c2ccc(Cl)cc2)c(C#N)c2c1COC(C)(C)C2 | 107.0 | 101.6 | -1.0 | 56.5 | . | .
N#CC1=C(N)n2c(s/c(=C\c3ccco3)c2=O)=C(C#N)C1c1ccco1 (configuration not stated) | 74.6 | 92.2 | -3.0 | 38.5* | 7.0 | 14.4
CC1Cc2cc(-c3csc(NC(=O)Cc4cccs4)n3)ccc2N1S(C)(=O)=O (configuration not stated) | 67.5 | 79.2 | -13.0 | 74.7 | 73.7* | 63.4*
CCn1cc(C(=O)NC2CCCCC2C)c(=O)c2ccc(C)nc21 (configuration not stated) | 96.7 | . | 92.0* | 70.5 | 3.9 | 100.0*
Cc1cc(C)n(Cc2cc(C)c(Cn3nc(C)cc3C)cc2C)n1 | . | . | . | . | . | 1.4
CCOC(=O)N1CCC(Nc2c(N3CCN(c4cccc(C(F)(F)F)c4)CC3)c(=O)c2=O)CC1 | 97.3 | 103.3 | -10.0 | 83.7 | -2.0 | 12.8
CCN(CC)Cc1nc2c(c(=O)[nH]1)C1(CCCCC1)Cc1ccccc1-2 | 99.9 | 89.5 | -6.0 | 58.7 | -3.4 | 29.2
CCOC(=O)c1sc(NC(=O)CN2CCCC2)c(C(=O)OCC)c1C | 67.0 | 96.3 | -2.0 | 70.3 | 5.6 | 20.1
CCOC(=O)c1[nH]c2ccc(OC)cc2c1NC(=O)c1ccc2c(c1)OCO2 | 90.3 | 97.0 | -3.0 | 68.8 | . | 9.9
CC(C)C(=O)c1cn(CC(=O)NCc2ccco2)c2ccccc12 | 91.4 | 96.3 | . | 77.5 | . | .
CCOC(=O)c1c(NC(=O)CSc2nnnn2-c2ccc(OC)cc2)sc(C)c1C | 75.5 | 96.3 | -4.0 | 30.1* | . | .
CN1C(=O)CC(C(=O)Nc2ccc(F)cc2)SC1=Nc1ccc2c(c1)OCO2 (configuration not stated) | 86.5 | 90.9 | -6.0 | 89.8 | -2.7 | 11.6
Cc1ccc(-n2ncc3c(=O)n(CC(=O)NCc4ccco4)cnc32)cc1 | 75.0 | 92.0 | -20.0 | 68.5 | -6.4 | 13.1
CC1(C)Cc2c(sc3[nH]c(=S)n(Cc4ccco4)c(=O)c23)CO1 | 80.3 | 87.5 | -9.0 | 29.8* | . | 8.2
Cn1c(NC(=O)c2cccc(Cn3cc(Cl)cn3)c2)nc2ccccc21 | 71.7 | 49.6* | -12.0 | 37.2* | 2.0 | -7.9
SMILES | HUVEC inhibit | Lung fibro prol | E coli WT exp | H69AR growth 86K | Jurkat viability | Ecoli tolC
O=C1CSC(c2ccccn2)N1c1cccc(Cl)c1 (configuration not stated) | 105.1 | 104.0 | 1.0 | 97.9 | -4.8 | -5.3
O=C(CCn1c(=O)oc2ccccc21)N1CCN(c2ccccc2Cl)CC1 | 62.0 | 65.7 | -12.0 | 17.9* | 69.1* | 11.9
COc1ccccc1N1CCN(C(=O)CSc2nnc3n2C(C)(C)Cc2ccccc2-3)CC1 | 63.0 | 104.1 | 4.0 | 80.5 | 60.5* | 30.2
CCN(CC)c1ccc(-c2nn3c(-c4ccccc4OC)nnc3s2)cc1 | 12.3* | 38.5* | -11.0 | 11.7* | 99.3* | 40.0
CC(NC(=O)c1ccc(F)cc1)c1nc2ccccc2n1Cc1ccccc1F (configuration not stated) | 88.2 | 93.0 | -16.0 | 38.0* | . | .
Cc1onc(-c2ccccc2)c1C(=O)Nc1sc2c(c1C(N)=O)CCC2 | 89.1 | 90.7 | -4.0 | 34.1* | . | 15.9
CC1(C)CC(=O)C=C(NCCN2CCN(C(=O)Nc3ccccc3)CC2)C1 | 93.0 | 97.4 | 1.0 | 94.9 | 0.1 | -16.1
Cc1ccc(C)c(N2CCN(C(=O)c3ccccc3Br)CC2)c1 | 103.8 | 97.3 | -8.0 | 84.6 | -4.0 | 68.9*
CCN(Cc1ccccc1)S(=O)(=O)c1ccc(S(=O)(=O)N(Cc2ccccn2)Cc2ccco2)cc1 | 70.5 | 102.4 | -20.0 | 22.1* | . | .
Cc1cccc(NC(=O)c2sc3nc4c(c(-c5cccs5)c3c2N)CN(C)CC4)c1 | 14.9* | 81.2 | -2.0 | 56.8 | . | .
COc1ccc(Cl)cc1NC(=O)C1CSC(c2ccncc2)=N1 (configuration not stated) | 84.2 | 78.3 | . | 30.4* | 2.2 | 41.0
O=C(Nc1nc(COc2ccccc2)cs1)C12CC3CC(CC(C3)C1)C2 | 55.5 | 87.1 | -8.0 | 39.2* | . | .
CCOC(=O)c1c(C)[nH]c(C(=O)OC/C(O)=C(\C#N)c2nc3ccccc3[nH]2)c1C | 9.2* | 112.2 | 7.0 | 57.4 | -3.3 | 5.7
CCCCNc1c2c(nc3c(-c4ccccc4)c(C)nn13)CCC2 | 79.6 | 84.1 | -13.0 | 27.5* | . | .
CCCCN(CCCC)c1nc2ccccc2nc1NS(=O)(=O)c1ccc(NC(C)=O)cc1 | 78.2 | 92.4 | -12.0 | 11.9* | . | .
CC(C)COc1ccc(C(=O)Nc2ccc(NC(=O)c3ccco3)c(Cl)c2)cc1 | 36.6 | 86.7 | -9.0 | 6.7* | . | .
Cc1ccnc(NC(=O)c2ccccc2NC(=O)C(C)(C)C)c1 | 62.4 | . | . | 19.7* | . | .
COc1cc(-c2nnc3n2N=C(c2ccccc2)CS3)cc(OC)c1OC | 49.5 | 51.8 | -9.0 | 19.5* | 51.5* | 18.5
CCn1nc(C(=O)N[C@@H](CCSC)c2nc3ccccc3[nH]2)c2ccccc2c1=O | 96.1 | 100.4 | -2.0 | 73.2 | . | .
COc1ccc(OC)c(C2=Nn3c(nnc3-c3cc(OC)c(OC)c(OC)c3)SC2)c1 | 68.3 | 78.5 | -1.0 | 58.1 | 3.6 | 13.6
CS(=O)(=O)N(Cc1ccccc1)c1ccc(C(=O)Nc2ccc3c(c2)OCO3)cc1 | 70.8 | 91.8 | -2.0 | 91.4 | . | .
O=C(CCC1CCCC1)c1c(O)c2ccccc2oc1=O | 1.8* | 91.4 | 14.0 | 80.7 | -0.4 | 97.2*
O=C(Nc1nccs1)c1c(O)c2cccc3c2n(c1=O)CCC3 | 72.4 | 48.7* | -14.0 | 4.0* | -2.5 | -1.8
O=C(NC1CCCC1)c1ccc(CNc2c(N3CCOCC3)c(=O)c2=O)cc1 | . | . | 9.0 | . | . | .
CC(C)OC(=O)CSc1nnc(-c2ccc(Cl)cc2Cl)o1 | 101.1 | 102.3 | -10.0 | 93.5 | 13.7 | 11.1
